Assay results published in ChEMBL document CHEMBL2375232, “4-Amino-2-arylamino-5-indoloyl/cinnamoythiazoles, analogs of topsentin-class of marine alkaloids, induce apoptosis in HeLa cells” (Eur J Med Chem, 2013).
Calls of active or inactive are those of the source. No cut-off for these calls is given here.

Tests used:
HeLa [1] = experiment: Induction of apoptosis in human HeLa cells assessed as activation of caspase 8 after 48 hrs by fluorescence assay relative to control; assay type: functional
How it was run: (§1)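 Fluorogenic substrate assay. 1×10⁶ HeLa cells treated 48 h, lysed in Tris/phosphate buffer pH 7.5 with 1% Triton X-100. Lysate incubated 1 h at 37 °C in PIPES assay buffer pH 7.2 (DTT, EDTA, CHAPS, sucrose) with Ac-DEVD-AFC (caspase 3), Ac-IETD-AFC (caspase 8) or Ac-LEHD-AFC (caspase 9). AFC read at excitation 400 nm, emission 480–520 nm; fold RFU over untreated control; mean ± SD of three experiments.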

HeLa [2] = experiment: Inhibition of TNFalpha-induced NFkappaB activation (unknown origin) expressed in human HeLa cells at IC50 treated 24 hrs before TNFalpha challenge measured after 5 hrs by luciferase reporter gene assay; assay type: cell-based
HeLa [3] = experiment: Induction of apoptosis in human HeLa cells assessed as activation of caspase 9 after 48 hrs by fluorescence assay relative to control; assay type: functional; how it was run: as §1
HeLa [4] = experiment: Induction of apoptosis in human HeLa cells assessed as activation of caspase 3 after 48 hrs by fluorescence assay relative to control; assay type: functional; how it was run: as §1
HeLa [5] = experiment: Induction of apoptosis in human HeLa cells assessed as loss of mitochondrial membrane potential using JC-1 staining after 48 hrs by fluorescence microscopic analysis; assay type: functional, cell-based
How it was run: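 Treated cells (48 h, 24-well plates) were given JC-1 diluted in medium and incubated 10 min at 37 °C (or 15 min at RT), washed twice in PBS and viewed by fluorescence microscopy. Orange/red fluorescence marks intact membrane potential; green marks its loss. Confirmed in three independent experiments.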

HeLa [6] = experiment: Cell cycle arrest in human HeLa cells assessed as accumulation at S phase after 24 hrs by flow cytometry analysis (reference value: 4.5 +/- 0.2%); assay type: functional
HeLa [7] = experiment: Cell cycle arrest in human HeLa cells assessed as accumulation at G2/M phase after 24 hrs by flow cytometry analysis (reference value: 13.2 +/- 0.48%); assay type: functional
HeLa [8] = experiment: Cell cycle arrest in human HeLa cells assessed as accumulation at G0/G1 phase after 24 hrs by flow cytometry analysis (reference value: 80.7 +/- 0.47%); assay type: functional
HeLa [9] = experiment: Cell cycle arrest in human HeLa cells assessed as accumulation at sub-G0 phase after 24 hrs by flow cytometry analysis (reference value: 1.2 +/- 0.29%); assay type: functional
HeLa [10] = experiment: Induction of apoptosis in human HeLa cells assessed as nuclear condensation using DAPI staining at IC50 after 48 hrs by fluorescence microscopic analysis; assay type: functional, cell-based
How it was run: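 They were PBS-washed, stained with DAPI (1 µg/mL in methanol) for 10 min at 37 °C and imaged by fluorescence microscopy. Condensed chromatin or fragmented nuclei scored as apoptotic; three independent experiments.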

HeLa [11] = experiment: Induction of apoptosis in human HeLa cells using acridine orange/ethidium bromide staining at IC50 after 48 hrs by fluorescence microscopic analysis; assay type: functional, cell-based
How it was run: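 HeLa cells seeded at 75000/well in 24-well plates, treated at IC50 for 48 h, PBS-washed and stained with acridine orange/ethidium bromide mixture (each 100 µg/mL) for 30 min at 37 °C. Apoptotic morphology assessed by fluorescence microscopy; three independent experiments in duplicate.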

HeLa [12] = experiment: Cytotoxicity against human HeLa cells after 48 hrs by alamar blue assay; assay type: functional, cell-based
How it was run: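 Alamar blue (resazurin) viability assay. HeLa cells seeded at 5000 cells/well, treated 24 h later with a range of concentrations for 48 h. Alamar blue (0.2 mg/mL) was then added for 2–4 h and absorbance read at 570 and 595 nm. Survival is percent of untreated control; IC50 taken from the concentration–response curves; three experiments in triplicate.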

HeLa [13] = experiment: Cell cycle arrest in human HeLa cells assessed as accumulation at G2/M phase after 48 hrs by flow cytometry analysis (reference value: 16.6 +/- 0.16%); assay type: functional
HeLa [14] = experiment: Cell cycle arrest in human HeLa cells assessed as accumulation at S phase after 48 hrs by flow cytometry analysis (reference value: 7.2 +/- 0.77%); assay type: functional
HeLa [15] = experiment: Cell cycle arrest in human HeLa cells assessed as accumulation at G0/G1 phase after 48 hrs by flow cytometry analysis (reference value: 73.1 +/- 1.02%); assay type: functional
HeLa [16] = experiment: Cell cycle arrest in human HeLa cells assessed as accumulation at sub-G0 phase after 48 hrs by flow cytometry analysis (reference value: 2.3 +/- 0.37%); assay type: functional

| SMILES | fold change (FC) (HeLa [1]) | inhibition (HeLa [2]) [%] | fold change (FC) (HeLa [3]) | fold change (FC) (HeLa [4]) | Activity (HeLa [5]) | Activity (HeLa [6]) [%] | Activity (HeLa [7]) [%] | Activity (HeLa [8]) [%] | Activity (HeLa [9]) [%] | Activity (HeLa [10]) | Activity (HeLa [11]) | IC50 (HeLa [12]) [µM] | Activity (HeLa [13]) [%] | Activity (HeLa [14]) [%] | Activity (HeLa [15]) [%] | Activity (HeLa [16]) [%] |
| --- | --- | --- | --- | --- | --- | --- | --- | --- | --- | --- | --- | --- | --- | --- | --- | --- |
| COc1cc(/C=C/C(=O)CC(=O)/C=C/c2ccc(O)c(OC)c2)ccc1O [CURCUMIN] | 1.4 | 79 | 1.7 | 2.1 | Active |  |  |  |  |  |  |  |  |  |  |  |
| Nc1nc(Nc2ccc(Cl)cc2)sc1C(=O)c1c[nH]c2ccccc12 | 0.96 | 80 | 2.5 | 2.5 | Active | 8.12 | 11.8 | 56.34 | 23.74 | Active | Active | 45 | 21.56 | 8.95 | 13.75 | 55.33 |
| COc1ccc(Nc2nc(N)c(C(=O)c3c[nH]c4ccccc34)s2)cc1 | 1.1 | 34 | 1.6 | 2.8 | Active | 4.2 | 35.3 | 43.2 | 16.7 | Active | Active | 1 | 12.5 | 7.8 | 24 | 49 |
| COc1ccc(Nc2nc(Nc3ccc(Cl)cc3)c(C(=O)c3c[nH]c4ccccc34)s2)cc1 | 1.54 | 72 | 4.4 | 2.4 | Active | 10.19 | 17.51 | 59.13 | 13.17 | Active | Active | 20 | 9.78 | 7.69 | 38.53 | 42.37 |
| COc1cc(/C=C/C(=O)c2sc(Nc3ccc(Cl)cc3)nc2N)ccc1O | 0.9 | 87 | 2.3 | 1.5 | Active | 4.4 | 27.2 | 64.7 | 3.4 | Active | Active | 60 | 28.2 | 14.2 | 38 | 16.7 |
| COc1ccc(/C=C/C(=O)c2sc(Nc3ccc(Cl)cc3)nc2N)cc1O | 1.2 | 56 | 2.6 | 2.2 | Active | 6.8 | 51.4 | 15.37 | 25.8 | Active | Active | 30 | 35.8 | 9 | 15 | 35 |
